In data set [1] the target is T1, Short transient receptor potential channel 5 (Mus musculus) (UniProt Q9QX29).
T1 sequence (whole entry): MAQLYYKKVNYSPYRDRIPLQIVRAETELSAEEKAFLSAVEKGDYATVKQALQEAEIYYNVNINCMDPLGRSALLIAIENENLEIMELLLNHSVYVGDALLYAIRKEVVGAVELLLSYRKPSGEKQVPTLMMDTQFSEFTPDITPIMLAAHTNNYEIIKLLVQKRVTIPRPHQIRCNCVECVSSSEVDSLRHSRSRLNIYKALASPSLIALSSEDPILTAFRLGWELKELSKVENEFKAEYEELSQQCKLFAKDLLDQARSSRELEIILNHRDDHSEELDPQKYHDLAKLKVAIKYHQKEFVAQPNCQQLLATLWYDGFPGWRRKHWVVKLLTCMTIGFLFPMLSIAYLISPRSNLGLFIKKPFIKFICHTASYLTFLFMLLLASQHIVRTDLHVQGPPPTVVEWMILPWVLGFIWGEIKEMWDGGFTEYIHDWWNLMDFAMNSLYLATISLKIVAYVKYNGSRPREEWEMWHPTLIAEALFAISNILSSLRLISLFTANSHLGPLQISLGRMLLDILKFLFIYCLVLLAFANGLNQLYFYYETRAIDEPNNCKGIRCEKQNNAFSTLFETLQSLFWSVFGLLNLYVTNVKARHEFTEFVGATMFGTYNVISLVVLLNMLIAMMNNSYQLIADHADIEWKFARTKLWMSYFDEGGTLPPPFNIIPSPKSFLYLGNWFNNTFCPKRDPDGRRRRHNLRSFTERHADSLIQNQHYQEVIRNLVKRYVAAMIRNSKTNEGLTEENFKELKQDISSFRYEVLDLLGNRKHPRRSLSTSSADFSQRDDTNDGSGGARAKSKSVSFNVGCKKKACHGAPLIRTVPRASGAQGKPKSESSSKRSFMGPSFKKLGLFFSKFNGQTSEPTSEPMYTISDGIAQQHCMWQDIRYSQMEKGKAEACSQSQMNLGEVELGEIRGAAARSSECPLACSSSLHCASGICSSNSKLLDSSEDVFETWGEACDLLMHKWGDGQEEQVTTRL
As to the kind of experiment: Inhibition of mouse TRPC5 expressed in Flp-In-T-Rex-HEK293 cells assessed as reduction in […]-induced channel current at 3 uM by automated patch clamp method relative to control. In kind it is cell-based. The method, boiled down: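 Automated patch clamp (Syncropatch), one concentration in one well, >10 cells. At least one session across two assay plates. DMSO vehicle and a reference inhibitor run as controls on every plate. Result expressed as % inhibition.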

Data set [2] deals with T2, Short transient receptor potential channel 5 (Mus musculus, UniProt Q9QX29).
T2 sequence (Q9QX29 whole entry): T1 sequence (whole entry)
As to the kind of experiment: Inhibition of mouse TRPC5 expressed in Flp-In-T-Rex-HEK293 cells assessed as reduction in […]-induced channel current by automated patch clamp method. It counts as cell-based. An outline of the steps: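 Automated patch clamp (Syncropatch) with multiple concentrations in multiple wells. IC50 determined from these wells.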

Data set [3] can be described thus: Cmax in rat at 25 mg/kg, ip. In kind it is ADME, organism-based. More on the design: dose 25 mg/kg, route intraperitoneal. The conditions noted are these: in vivo. The method, boiled down: (§1)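 Single intraperitoneal dose of 25 mg/kg in 5% DMSO, 10% Tween80, 85% PBS.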
Data set [4] in a line: Tmax in rat at 25 mg/kg, ip. It counts as ADME, organism-based. The conditions noted are these: in vivo. The method, boiled down:
as §1

Data set [5] in a line: AUC in rat at 25 mg/kg, ip. It counts as ADME, organism-based. The conditions noted are these: in vivo. The method, boiled down:
as §1

In general, inhibition refers to the relative decrease from the control value, in per cent. By IC50 is commonly meant the concentration at which inhibition is half-maximal. A word on the Cmax: it is the highest concentration seen after dosing. For orientation: Tmax means the time from dosing to the highest level. The term AUC denotes concentration integrated over time. The low end stands for less exposure, the high end for more exposure.

In the case of `Cc1cc2nc(NCc3ccco3)n(Cc3ccccc3)c2cc1C`, in data set [1], the inhibition amounted to 123%. In addition, the IC50 in data set [2] was 12.3 µM.

As for `Brc1ccc(OCCn2c(NCc3ccco3)nc3ccccc32)cc1`, the inhibition in data set [1] came out at 91.1%.

Turning to `c1ccc(Cn2c(NCc3ccco3)nc3cccnc32)cc1`, the inhibition in data set [1] is 31.2%.

As for `c1ccc(CNc2nc3ccccc3n2Cc2ccccc2)cc1`, the inhibition in data set [1] is 32.8%.

For `c1ccc(Cn2c(NCc3ccccn3)nc3ccccc32)cc1`, the inhibition in data set [1] is -1.8%.

Take `Fc1ccc(Cn2c(NCc3ccco3)nc3ccccc32)c(F)c1`: the inhibition in data set [1] came to 87%. Moreover, the IC50 in data set [2] amounted to 8.42 µM.

In the case of `Cc1nc(CNc2nc3ccccc3n2Cc2ccccc2)no1`, in data set [1], the inhibition is 19.8%.

For the compound `c1ccc(Cn2c(NCc3cnco3)nc3ccccc32)cc1`, the inhibition in data set [1] was 33.3%.

`c1ccc(Cn2c(Nc3ccccc3)nc3ccccc32)cc1`: in data set [1], the inhibition was 18.9%.

In the case of `c1ccc(Cn2c(Nc3cccnc3)nc3ccccc32)cc1`, in data set [1], the inhibition is 19.9%.

For the compound `Clc1cccc(Cn2c(NCc3ccco3)nc3ccccc32)c1`, in data set [1], the inhibition was determined as 70.2%.

Consider `Fc1ccccc1Cn1c(NCc2ccco2)nc2ccccc21`, for which, in data set [1], the inhibition was determined as 54.4%.

Consider `COc1ccc(Cn2c(NCc3ccco3)nc3ccccc32)cc1F`, for which the inhibition in data set [1] was determined as 88.4%. Also, the IC50 in data set [2] came to 11.6 µM.

Regarding `Clc1ccccc1Cn1c(NCc2ccco2)nc2ccccc21`, the inhibition in data set [1] was determined as 2.6%.

Regarding `Cc1cccc(Cn2c(NCc3ccco3)nc3ccccc32)c1`, in data set [1], the inhibition is 94.6%. Also, the IC50 in data set [2] is 4.8 µM.

Consider `Fc1ccc(Cn2c(NCc3ccco3)nc3ccccc32)cc1`, for which the IC50 in data set [2] was 1.82 µM.

Turning to `c1coc(CNc2nc3ccccc3n2CCN2CCOCC2)c1`, the inhibition in data set [1] came out at 34.4%.

Consider `c1ccc(Cn2c(NCc3cccnc3)nc3ccccc32)cc1`, for which, in data set [1], the inhibition worked out at 12%.

Take `Fc1ccc(Cn2c(NCc3ccco3)nc3ccccc32)c(Cl)c1`: in data set [1], the inhibition was 23.6%.

On to `CCCn1c(NCc2ccco2)nc2ccccc21`, for which the inhibition in data set [1] was found to be 81.2%. Moreover, in data set [2], the IC50 came to 15.5 µM.

`O=C(Nc1nc2ccccc2n1Cc1ccccc1)c1ccco1`: the inhibition in data set [1] was determined as 38.5%.

On to `Cc1nc2ccccc2n1Cc1ccccc1`, for which, in data set [1], the inhibition stood at 19%.

For `Fc1cccc(Cn2c(NCc3ccco3)nc3ccccc32)c1`, the inhibition in data set [1] turned out to be 61.9%.

Take `Cc1ccoc1CNc1nc2ccccc2n1Cc1ccccc1`: in data set [1], the inhibition was determined as 82.3%. Also, the IC50 in data set [2] was 6.93 µM.

In the case of `c1coc(CNc2nc3ccccc3n2CC2CCCCC2)c1`, the inhibition in data set [1] worked out at 61.6%.

Turning to `Clc1ccc(Cn2c(NCc3ccco3)nc3ccccc32)cc1`, the inhibition in data set [1] is 70.9%.

For the compound `CC(Nc1nc2ccccc2n1Cc1ccccc1)c1nccs1` (configuration not stated), the inhibition in data set [1] is 45%.

`Cc1ncc(CNc2nc3ccccc3n2Cc2ccccc2)s1`: the inhibition in data set [1] is 35.7%.

`Cc1nnc(CNc2nc3ccccc3n2Cc2ccccc2)s1`: the inhibition in data set [1] was 30%.

On to `c1ccc(Cn2c(NCc3ccon3)nc3ccccc32)cc1`, for which, in data set [1], the inhibition is 47%.

`c1ccc(Cn2c(NCc3cc4ccccc4o3)nc3ccccc32)cc1`: the inhibition in data set [1] was 18%.

As to `c1ccc(Cn2c(NCc3nccs3)nc3ccccc32)cc1`, the inhibition in data set [1] was determined as 42.5%.

With `Clc1cc2nc(NCc3ccco3)n(Cc3ccccc3)c2cc1Cl`, in data set [1], the inhibition was found to be 28.2%.

In the case of `Fc1ccc(Cn2c(NCc3ccco3)nc3cccnc32)cc1`, the inhibition in data set [1] is 21.7%.

`N#Cc1ccc(Cn2c(NCc3ccco3)nc3ccccc32)cc1`: the inhibition in data set [1] was found to be 50.5%.

Consider `c1coc(CNc2nc3ccccc3n2CC2CCC2)c1`, for which, in data set [1], the inhibition is 117%.

In the case of `CC(Nc1nc2ccccc2n1Cc1ccccc1)c1ccco1` (configuration not stated), the inhibition in data set [1] was determined as 91.4%. Besides, the IC50 in data set [2] was 4.44 µM.

On to `CN(Cc1ccco1)c1nc2ccccc2n1Cc1ccccc1`, for which, in data set [1], the inhibition amounted to 41.7%.

For `Fc1cc(Cl)ccc1Cn1c(NCc2ccco2)nc2ccccc21`, the inhibition in data set [1] was determined as 128%. The IC50 in data set [2] was 18.1 µM.

For the compound `c1ccc(Cn2c(NCc3ccncc3)nc3ccccc32)cc1`, the inhibition in data set [1] was 17.4%.

As to `c1coc(CNc2nc3ccccc3n2CC2CCCO2)c1` (configuration not stated), the inhibition in data set [1] was 65.2%.

On to `c1ccc(Cn2c(NCc3ccco3)nc3ccccc32)cc1`, for which the Cmax in data set [3] was 687 ng/mL. In data set [4], the Tmax was 6.6 min. The inhibition in data set [1] was 100%. The compound further registered an AUC in data set [5] of 1130 ng·h/mL. The IC50 in data set [2] was found to be 4.06 µM.

For `c1ccc(Cn2c(NCc3ncco3)nc3ccccc32)cc1`, the inhibition in data set [1] came to 19.1%.

Consider `c1ccc(Cn2c(NCc3cccs3)nc3ccccc32)cc1`, for which, in data set [1], the inhibition was 150%. The IC50 in data set [2] was 6.26 µM.

(Values after ChEMBL document CHEMBL4371058, “Design, synthesis and characterization of novel N-heterocyclic-1-benzyl-1H-benzo[d]imidazole-2-amines as selective TRPC5 inhibitors leading to the identification of the selective compound, AC1903” (Bioorg Med Chem Lett, 2019).)
